Assay outcomes as filed in PubChem.
Hits are enriched below; roughly 0.64% of the tested compounds scored in any of these assays.
PMI act = phosphomannose isomerase (human) activation; purified human PMI, coupled resazurin fluorescence, 20 min; active compounds read high; 1 = vehicle control, 0 substrate-free wells; activation factor at 20 µM; hit rate 0.005% among 190,000; AID 1214;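 active = activation factor of 2 or more at 20 µM, relative to plate controls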
Target sequence (P34949 whole entry, looked up): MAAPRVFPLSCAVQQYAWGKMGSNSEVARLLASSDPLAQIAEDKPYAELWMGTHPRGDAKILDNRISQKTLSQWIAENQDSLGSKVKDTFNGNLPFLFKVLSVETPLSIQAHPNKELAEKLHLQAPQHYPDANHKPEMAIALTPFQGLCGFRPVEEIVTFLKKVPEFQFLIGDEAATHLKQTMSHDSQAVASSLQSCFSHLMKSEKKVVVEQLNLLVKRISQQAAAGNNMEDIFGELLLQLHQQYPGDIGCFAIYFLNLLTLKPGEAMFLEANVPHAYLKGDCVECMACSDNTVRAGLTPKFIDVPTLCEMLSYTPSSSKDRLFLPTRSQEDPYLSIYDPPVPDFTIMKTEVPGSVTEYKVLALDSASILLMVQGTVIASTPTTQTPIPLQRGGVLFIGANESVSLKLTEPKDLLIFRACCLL
PMI act satM6P = activators of human phosphomannose isomerase at near-saturating mannose 6-phosphate | hit rate 0.34% among 190,000 | coupled PMI enzyme assay, resazurin fluorescence, 20 min; active compounds read high; 1 = untreated enzyme, 0 = substrate-free blank | activation factor at 20 µM | P34949;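 active = activation factor of 2 or more at 20 µM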
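Test system: human phosphomannose isomerase with PGI, G6PDH, diaphorase coupling enzymes; Amount: PMI at 15 ng/mL final; Reagent: Mannose-6-phosphate 1.0 mM (near-saturating) plus 0.22 mM NADP+; Timing: 20 min, room temperature; Technique: resorufin fluorescence at Ex 544/Em 590 nm; Dosing: 20 µM single dose.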
TNAP act hi DEA = TNAP (human) activation, high acceptor; P05186; purified TNAP, CDP-star luminescence, 1 M DEA, 30 min; active compounds read high; 0 = EDTA background, 1 = DMSO-only activity; activation factor at 20 µM; 200,000 tested, under 10 active;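 active = activation factor at least 2 at 20 µM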
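Assay system: human TNAP; Input: enzyme diluted 1/800 final; Reagent: CDP-star luminogenic substrate at 100 µM final; Timing: 30 min, room temperature; Signal: luminescence; Evaluation: TNAP activation factor scaled between EDTA and DMSO control wells.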
TNAP inh no acc = blocks human TNAP activity with no phosphate acceptor present. P05186. inhibition, % at 20 µM. hit rate 0.26% among 200,000. AID 1012. purified TNAP, CDP-star luminescence, 30 min;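 active = tissue-nonspecific alkaline phosphatase inhibition above about 50% at 20 µM in the single-dose screen, limit read from the data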;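 also: 0% = DMSO negative control and 100% = EDTA positive control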
TNAP inh hi DEA = inhibitors of human TNAP at high phosphate acceptor concentration; inhibition, % at 20 µM; hit rate 0.03% among 200,000; purified TNAP, CDP-star luminescence, 1 M DEA; AID 1135;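 active = over 50% inhibition of tissue-nonspecific alkaline phosphatase at 20 µM in the single-dose screen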;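 also: plate controls were DMSO wells for no effect and EDTA-quenched wells as full inhibition for full effect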
An asterisk follows results filed as active; . = no result shown.

SMILES | PMI act | PMI act satM6P | TNAP act hi DEA | TNAP inh no acc | TNAP inh hi DEA
Cc1ccc(NC(=O)C2CCN(S(=O)(=O)c3c(C)n[nH]c3C)CC2)nc1 | 1 | 0.8 | 1.1 | 55.3* | -9.3
CC(=O)c1ccc2noc(-c3ccc(Cl)cc3)c2c1 | 1.7 | 1.9 | 1 | -6.6 | -0.4
CCN(CC(=O)NCc1ccc(Cl)cc1)S(=O)(=O)c1ccc(NC(C)=O)cc1 | 1.1 | 1.1 | 1 | -0.9 | -3.3
Cc1c2cc(O)c(=O)cc-2oc2cc(O)c(O)cc12 | 0.5 | 0.7 | 0.8 | 57.4* | 17.9
CC1CC(C)(C)N(C(=O)CN2C(=O)c3ccccc3C2=O)c2ccccc21 (configuration not stated) | 1 | 1 | 1 | -5.4 | -1.1
COc1ccc(OC)c(S(=O)(=O)NC(C)(C)C)c1 | 1 | 1 | 1 | -9.1 | -2.1
CCC(Cc1ccccc1)NC(=O)CSc1ccsc1[N+](=O)[O-] (configuration not stated) | 1 | 1.1 | 1 | 2.4 | -4.2
CCOc1cc(/C=N/Nc2cccc(C(=O)O)c2)ccc1OC(=O)c1ccccc1 | 1.6 | 2.3* | 1 | -3.9 | 1.3
COC(=O)c1cc(-c2ccc(Br)cc2)n[nH]1 | 1 | 1 | 1 | 79.3* | -0.1
Cc1nn(C)cc1CNCc1c(C(=O)N2CCCCC2)nc2c(C)cccn12 | 1 | 0.9 | 1.1 | -11.6 | -5.4
CCOC(=O)c1c2c3c(c(Cl)ccc3[nH]c1=O)C(=O)c1ccccc1-2 | 1.6 | 2* | 0.9 | -4.1 | 8.3
COc1ccc(CNC(=O)C(CCSC)NS(=O)(=O)c2ccccc2F)cc1 (configuration not stated) | 0.9 | 1 | 1 | -3.7 | -0.1
CCCCNC(=O)C1CCN(S(=O)(=O)N2CCCCCC2)CC1 | 1.1 | 1 | 1 | -9.9 | -4.2
CC1(C)CC(=O)C(CC(=O)Nc2cc(C(F)(F)F)ccc2Cl)C(=O)C1 | 1.3 | 1.1 | 0.6 | 52.3* | 35.3
Cc1cc(C)cc(C(=O)N2CC(=O)Nc3ccccc32)c1 | 1 | 1 | 1 | -9.1 | -4.7
CN(C)c1ncc(/C=C2/C(=O)NC(=S)N(C3CCCCC3)C2=O)cn1 | 1.7 | 2* | 1.1 | 38.7 | -6.6
Cn1cc([C@@H]2C[C@H]3CN(Cc4cccc(Cl)c4)C(=O)[C@]34CCCN24)c(-c2ccccc2)n1 | 0.9 | 0.9 | 1 | -1.5 | -2.8
O=C(O)c1ccc(-n2cc(-c3cc4ccccc4oc3=O)[nH]c2=S)cc1 | 1.7 | 2.4* | 1 | 3.9 | 3.7
COC(=O)c1ccc(CSc2n[nH]c(-c3ccccc3)n2)o1 | 1.1 | 1 | 1 | 70.0* | 1.6
O=C(NCCc1ccccc1)C1CCC(CNc2nc(=S)[nH]c3ccccc23)CC1 (configuration not stated) | 1.1 | 1.1 | 1 | -8.7 | -1.6
CCOC(=O)C(=NC(C)CC)NNc1ccc(Br)cc1 (configuration not stated) | 1.6 | 2.7* | 1 | 3.7 | -1.7
Cc1ccccc1N1Cc2ccccc2C1 | 1.7 | 2.2* | 1 | -5.5 | 0.4
CCOCCCNC(=S)NCCCNc1nc2c(C)cc(C)cc2cc1C#N | 1.7 | 2.1* | 1.1 | -37.7 | -12.8
O=C(NC1CCN(Cc2ccccc2)CC1)c1ccc2c(c1)[nH]c(=O)n2Cc1ccc(F)cc1 | . | . | 1 | -2.8 | 1.1
O=C(CN1CCN(Cc2ccccc2)CC1)c1ccc(Br)cc1 | 1.5 | 2.4* | 1 | -1.3 | -2.5
SMILES | PMI act | PMI act satM6P | TNAP act hi DEA | TNAP inh no acc | TNAP inh hi DEA
O=c1oc2ccccc2cc1-c1ccccc1 | 1 | 1 | 1.1 | -7.2 | -7.7
O=C(O)C1CC=CCC1C(=O)NNc1ccccc1 (configuration not stated) | 1.9 | 2.7* | 1.1 | -12.4 | -5.3
CC(C)(/C=N/NC(=O)CSCc1ccccc1Cl)CCC#N | 0.9 | 0.9 | 1 | -7.1 | -3.1
CCC(C)n1c(SCC(=O)Nc2cc(C(C)(C)C)nn2-c2ccccc2)nc2ccccc2c1=O (configuration not stated) | 1 | 0.9 | 1 | -3.6 | -4.7
Clc1cncc(Cl)c1NNc1c2ccccc2nc2ccccc12 | 1.6 | 2.2* | 0.9 | 8.4 | 8.3
COCCCNC(=O)c1ccc(N2CCCC2)c(NS(=O)(=O)c2ccc(C)cc2)c1 | 1.3 | 2.2* | 1.1 | -11.8 | -7.6
CCCc1nn(-c2cc(Cl)ccc2OC)c2c1C(=O)CC(C)(C)C2 | 0.9 | 0.9 | 1 | -4.4 | -3.4
CC(=O)Nc1cc(-c2ccc(Cl)cc2)[nH]n1 | . | . | 1 | 87.5* | -4.1
O=C(N/N=C/c1ccncc1)c1cccc(NC(=O)c2ccc(Cl)cc2)c1 | 1.6 | 2.4* | 0.9 | -19.5 | 5.5
COc1ccc(CC(NC(C)=O)C(=O)NC2CCN(c3ncccc3[N+](=O)[O-])CC2)cc1 (configuration not stated) | 1 | 0.9 | 1 | 1.1 | 3.0
O=C1C2C3C=CC(C3)C2C(=O)N1c1n[nH]c(CCc2ccccc2)n1 (configuration not stated) | 0.9 | 0.8 | 1 | 68.0* | 2.1
CCc1ccc(-c2cc(C(=O)N/N=C/c3c[nH]c4ccccc34)[nH]n2)cc1 | 1 | 0.9 | 0.9 | 22.2 | 5.8
O=C1C=CCC(/C=C/c2ccccc2)O1 (configuration not stated) | 1 | 1 | 1 | -10.6 | -2.0
O=C(O)CCN1C(=O)CC(N2C(=O)/C(=C/c3ccc(Cl)cc3)SC2=S)C1=O (configuration not stated) | 1 | 1.1 | 1 | 63.5* | 4.1
CN(C)c1ccc(/C=C/c2ccncc2)cc1 | 1 | 1.1 | 1 | -5.0 | -3.6
COCCSc1ccccc1C(=O)N1CCc2ccccc2C1 | 1 | 1 | 1 | -10.0 | -1.2
COc1ccc(OC)c(S(=O)(=O)Nc2cccnc2)c1 | 1 | 1 | 0.3 | 86.4* | 74.8*
CC1(C)Oc2ccc3ccc(=O)oc3c2C(N2CCCCC2)C1O (configuration not stated) | 1.5 | 2.1* | 1 | -15.0 | -4.2
CCC(=O)N(Cc1ccco1)C1CC(=O)N(c2ccccc2)C1=O (configuration not stated) | 1 | 1 | 1 | -8.3 | -2.3
CCCCC(=O)NC1(C(F)(F)F)C(=O)N(CC(C)C)C2=C1C(=O)CC(C)(C)C2 (configuration not stated) | 1 | 1 | 1 | -2.0 | -1.5
O=C(CN1C(=O)NC2(CCSC2)C1=O)N1CCN(c2ccc(F)cc2)CC1 (configuration not stated) | 1.6 | 2.1* | 1.1 | -17.1 | -8.2
Cc1cccc(N2CCN(Cc3nc(-c4cccc(Oc5ccccc5)c4)oc3C)CC2)n1 | . | . | 1.1 | -10.8 | -7.6
CCOC(=O)c1sc(NC(=O)CSc2nc(C)cc(C)n2)c(C#N)c1C | 1 | 0.9 | 1 | -15.9 | -4.6
CC(C)(C)c1nc2ccccc2c2nnc(SCC(=O)Nc3nc4ccccc4s3)n12 | 1 | 1 | 0.5 | 4.1 | 51.5*
